Measurements reported in ChEMBL document CHEMBL1143334, “Peri-substituted hexahydro-indolones as novel, potent and selective human EP3 receptor antagonists” (Bioorg Med Chem Lett, 2009).
Activity calls are given as the source filed them. No cut-off for these calls is given here.

Key:
[1] = biological target: T1, Prostaglandin E2 receptor EP3 subtype (Homo sapiens, UniProt P43115); test: Displacement of [3H]PGE2 from human EP3 receptor
T1 sequence (P43115 whole entry): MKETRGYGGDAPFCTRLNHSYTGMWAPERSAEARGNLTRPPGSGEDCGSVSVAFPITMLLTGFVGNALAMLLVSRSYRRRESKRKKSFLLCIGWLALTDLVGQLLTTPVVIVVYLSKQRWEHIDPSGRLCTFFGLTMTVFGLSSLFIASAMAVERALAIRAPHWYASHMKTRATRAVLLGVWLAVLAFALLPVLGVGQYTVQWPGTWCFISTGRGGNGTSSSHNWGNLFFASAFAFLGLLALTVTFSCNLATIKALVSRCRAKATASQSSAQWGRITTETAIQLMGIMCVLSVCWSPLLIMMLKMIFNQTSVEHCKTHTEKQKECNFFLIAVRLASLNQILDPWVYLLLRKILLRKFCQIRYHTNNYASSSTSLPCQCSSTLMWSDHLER
Outline: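 Displacement of [3H]-PGE2 from human EP3 receptor membrane preparations was run in buffer. IC50 values come from at least three experiments each.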

[2] = Metabolic stability in rat liver microsomes after 30 mins; format: ADME, Microsome; conditions: read-out: Stability
Outline: (§1)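 Compound was incubated 30 min with liver microsomes from each species. Percent parent remaining was measured by LC/MS/MS.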

[3] = biological target: T2, Prostaglandin E2 receptor EP3 subtype (Homo sapiens) (UniProt P43115); test: Ratio of IC50 for human EP3 receptor in presence of 10% human serum to IC50 for human EP3 receptor in buffer
T2 sequence (whole entry): T1 sequence (P43115 whole entry)
Outline: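 Displacement of [3H]-PGE2 from human EP3 membrane preparations was run both with 10% human serum and in buffer alone. Fold-shift is IC50 with serum divided by IC50 in buffer.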

[4] = Metabolic stability in human liver microsomes after 30 mins; format: ADME, Microsome; conditions: read-out: Stability; outline: as §1
[5] = biological target: T1, Prostaglandin E2 receptor EP3 subtype; test: Antagonist activity at human EP3 receptor expressed in CHO-K1 cells assessed as reversal of inhibition of forskolin-induced cAMP production; format: functional, cell-based
Outline: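 CHO-K1 cells stably expressing human EP3 were exposed to increasing test compound concentrations for 10 min at 37 °C, with 5 μM forskolin plus 5 nM PGE2 present. Read-out was the block of PGE2's inhibition of the forskolin-induced cAMP rise, giving IC50.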

[6] = biological target: T3, Prostaglandin E2 receptor EP1 subtype (Homo sapiens) (UniProt P34995); test: Binding affinity to human EP1 receptor at 20 uM by radioligand binding assay
T3 sequence (whole entry): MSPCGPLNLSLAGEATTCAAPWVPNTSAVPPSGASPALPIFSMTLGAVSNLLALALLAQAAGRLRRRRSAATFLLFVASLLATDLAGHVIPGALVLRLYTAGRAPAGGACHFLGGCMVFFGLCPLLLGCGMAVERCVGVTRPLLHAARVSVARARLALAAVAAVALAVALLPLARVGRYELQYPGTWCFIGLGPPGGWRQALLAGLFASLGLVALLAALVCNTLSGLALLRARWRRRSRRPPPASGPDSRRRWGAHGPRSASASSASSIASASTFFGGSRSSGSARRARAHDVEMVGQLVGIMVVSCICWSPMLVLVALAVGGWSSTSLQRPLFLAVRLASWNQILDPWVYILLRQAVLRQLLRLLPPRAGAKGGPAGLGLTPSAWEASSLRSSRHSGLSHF

[7] = biological target: Prostaglandin E2 receptor EP4 subtype (Homo sapiens, UniProt P35408); test: Binding affinity to human EP4 receptor at 20 uM by radioligand binding assay
Sequence of Prostaglandin E2 receptor EP4 subtype (P35408 whole entry): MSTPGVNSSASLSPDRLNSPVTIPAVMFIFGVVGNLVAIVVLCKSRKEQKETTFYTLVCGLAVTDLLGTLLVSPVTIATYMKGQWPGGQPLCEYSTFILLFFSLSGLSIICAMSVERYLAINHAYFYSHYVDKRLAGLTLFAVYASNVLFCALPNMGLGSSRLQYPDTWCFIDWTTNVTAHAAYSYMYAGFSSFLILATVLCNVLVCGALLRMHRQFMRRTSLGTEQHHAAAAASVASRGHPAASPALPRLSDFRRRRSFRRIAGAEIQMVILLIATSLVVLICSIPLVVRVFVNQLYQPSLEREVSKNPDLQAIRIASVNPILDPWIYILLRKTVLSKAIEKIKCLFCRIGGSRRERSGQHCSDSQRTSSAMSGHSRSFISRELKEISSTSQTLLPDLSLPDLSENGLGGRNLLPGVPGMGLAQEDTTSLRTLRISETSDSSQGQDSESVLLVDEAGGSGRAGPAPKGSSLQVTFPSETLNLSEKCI

Homo sapiens [8] = species: Homo sapiens; test: Selectivity of human EP2 receptor over human EP3 receptor
[9] = biological target: Prostaglandin F2-alpha receptor (Homo sapiens, UniProt P43088); test: Binding affinity to human FP receptor by radioligand binding assay
Sequence of Prostaglandin F2-alpha receptor (P43088 whole entry): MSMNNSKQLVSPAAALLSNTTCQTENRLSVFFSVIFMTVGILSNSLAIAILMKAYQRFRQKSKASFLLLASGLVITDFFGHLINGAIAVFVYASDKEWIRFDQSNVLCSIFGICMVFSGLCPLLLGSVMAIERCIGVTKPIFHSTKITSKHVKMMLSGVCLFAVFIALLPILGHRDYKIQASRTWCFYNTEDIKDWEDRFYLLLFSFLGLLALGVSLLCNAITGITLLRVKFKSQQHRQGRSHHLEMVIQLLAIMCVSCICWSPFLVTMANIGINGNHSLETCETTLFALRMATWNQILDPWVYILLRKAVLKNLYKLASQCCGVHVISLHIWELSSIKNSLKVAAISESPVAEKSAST

Homo sapiens [10] = species: Homo sapiens; test: Selectivity of human EP1 receptor over human EP3 receptor
[11] = biological target: Prostaglandin E2 receptor EP2 subtype (Homo sapiens, UniProt P43116); test: Binding affinity to human EP2 receptor at 20 uM by radioligand binding assay
Sequence of Prostaglandin E2 receptor EP2 subtype (P43116 whole entry): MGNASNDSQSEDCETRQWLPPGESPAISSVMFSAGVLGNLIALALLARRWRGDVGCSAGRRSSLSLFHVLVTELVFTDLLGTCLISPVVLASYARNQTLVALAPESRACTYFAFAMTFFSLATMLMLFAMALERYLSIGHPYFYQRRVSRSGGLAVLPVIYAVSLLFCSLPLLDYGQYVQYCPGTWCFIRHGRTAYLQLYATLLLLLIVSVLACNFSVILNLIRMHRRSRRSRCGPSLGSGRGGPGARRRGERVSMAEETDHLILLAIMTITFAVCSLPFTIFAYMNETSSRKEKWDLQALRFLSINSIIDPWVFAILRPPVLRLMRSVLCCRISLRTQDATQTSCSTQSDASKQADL

Homo sapiens [12] = species: Homo sapiens; test: Selectivity of human FP receptor over human EP3 receptor
Homo sapiens [13] = species: Homo sapiens; test: Selectivity of human EP4 receptor over human EP3 receptor

Structure (SMILES) | IC50 [1] | remaining at 0.5 h [2] | fold change (FC) [3] | remaining at 0.5 h [4] | other results
CC12CCCC(/C=C/C(=O)NS(=O)(=O)c3cc(Cl)c(Cl)s3)=C1N(Cc1ccc(Cl)cc1Cl)C(=O)C2 (stereo not drawn) | 2.3 nM | 60% | 38.4 | 58% | –
CC12CCCC(/C=C/C(=O)NS(=O)(=O)c3cc(Cl)c(Cl)s3)=C1N(Cc1cccc(Cl)c1Cl)C(=O)C2 (stereo not drawn) | 4.4 nM | 69% | 6.6 | 80% | IC50 [5]: 1.7 nM
COC(=O)C12CCCC(/C=C/C(=O)NS(=O)(=O)c3cc(F)c(F)cc3F)=C1N(Cc1ccc(Cl)cc1Cl)C(=O)C2 (stereo not drawn) | 11.2 nM | – | 47.1 | – | –
CC12CCCC(/C=C/C(=O)NS(=O)(=O)c3cc(Cl)c(Cl)s3)=C1N(Cc1cccc(Cl)c1)C(=O)C2 (stereo not drawn) | 2.2 nM | – | 16.3 | – | –
CC12CCCC(/C=C/C(=O)NS(=O)(=O)c3cccs3)=C1N(Cc1ccc(Cl)cc1Cl)C(=O)C2 (stereo not drawn) | 57.2 nM | 79% | 25.2 | 78% | –
C[C@]12CCC[C@@H](CCC(=O)NS(=O)(=O)c3cc(F)c(F)cc3F)[C@H]1N(Cc1ccc(F)c(F)c1)C(=O)C2 | 557 nM | – | 25.7 | – | –
CC12CCCC(/C=C/C(=O)NS(=O)(=O)c3cc(Cl)c(Cl)s3)=C1N(Cc1cccc(F)c1)C(=O)C2 (stereo not drawn) | 9.5 nM | 18% | 8.2 | 67% | –
CC12CCCC(/C=C/C(=O)NS(=O)(=O)c3ccc(Cl)s3)=C1N(Cc1ccc(Cl)cc1Cl)C(=O)C2 (stereo not drawn) | 13.4 nM | 68% | 6.9 | 75% | –
COC(=O)C12CCCC(/C=C/C(=O)NS(=O)(=O)c3cc(Cl)c(Cl)s3)=C1N(Cc1ccc(F)c(F)c1)C(=O)C2 (stereo not drawn) | 29.9 nM | – | 308 | – | –
CC12CCCC(CCC(=O)NS(=O)(=O)c3cc(F)c(F)cc3F)=C1N(Cc1ccc(F)c(F)c1)C(=O)C2 (stereo not drawn) | 1.8 nM | – | 33.2 | – | –
CC12CCCC(/C=C/C(=O)NS(=O)(=O)c3cc(Cl)cc(Cl)c3)=C1N(Cc1ccc(Cl)cc1Cl)C(=O)C2 (stereo not drawn) | 9.8 nM | 62% | 61.2 | 70% | –

Second part, led by results:

IC50 [1] | remaining at 0.5 h [2] | fold change (FC) [3] | remaining at 0.5 h [4] | Structure (SMILES) | other results
3.5 nM | 22% | 17.7 | 80% | CC12CCCC(/C=C/C(=O)NS(=O)(=O)c3cc(Cl)c(Cl)s3)=C1N(Cc1ccc(F)c(F)c1)C(=O)C2 (stereo not drawn) | IC50 [5]: 5.2 nM
2.5 nM | – | 15.9 | – | CC12CCCC(/C=C/C(=O)NS(=O)(=O)c3ccc(F)c(F)c3)=C1N(Cc1ccc(F)cc1)C(=O)C2 (stereo not drawn) | –
15.2 nM | 64% | 21.2 | 70% | CC12CCCC(/C=C/C(=O)NS(=O)(=O)c3ccc(F)cc3)=C1N(Cc1ccc(Cl)cc1Cl)C(=O)C2 (stereo not drawn) | –
3.4 nM | – | 18 | – | CC12CCCC(/C=C/C(=O)NS(=O)(=O)c3ccc(F)c(F)c3)=C1N(Cc1ccc(Cl)cc1Cl)C(=O)C2 (stereo not drawn) | –
84.1 nM | – | 5.4 | – | CC12CCCC(/C=C/C(=O)NS(=O)(=O)c3cc(F)cc(F)c3)=C1N(Cc1ccc(F)cc1)C(=O)C2 (stereo not drawn) | Activity [6]: inactive; Activity [7]: inactive; Selectivity ratio (Homo sapiens [8]): > 1000; IC50 [9]: 4200 nM; Selectivity ratio (Homo sapiens [10]): > 1000; Activity [11]: inactive; Selectivity ratio (Homo sapiens [12]): > 1000; Selectivity ratio (Homo sapiens [13]): > 1000
5.6 nM | 84% | 6.2 | 76% | COc1cccc(CN2C(=O)CC3(C)CCCC(/C=C/C(=O)NS(=O)(=O)c4cc(F)c(F)cc4F)=C23)c1 (stereo not drawn) | –
3.8 nM | 50% | 3 | 74% | CC12CCCC(/C=C/C(=O)NS(=O)(=O)c3cc(Cl)c(Cl)s3)=C1N(Cc1ccc(F)cc1)C(=O)C2 (stereo not drawn) | Activity [6]: inactive; Activity [7]: inactive; Selectivity ratio (Homo sapiens [8]): > 1000; IC50 [9]: 27400 nM; Selectivity ratio (Homo sapiens [10]): > 1000; Activity [11]: inactive; Selectivity ratio (Homo sapiens [12]): > 1000; Selectivity ratio (Homo sapiens [13]): > 1000
20.6 nM | – | 22 | – | COC(=O)C12CCCC(/C=C/C(=O)NS(=O)(=O)c3ccc(F)c(F)c3)=C1N(Cc1ccc(Cl)cc1Cl)C(=O)C2 (stereo not drawn) | –
5.6 nM | – | 62.4 | – | COc1cccc(CN2C(=O)CC3(C)CCCC(/C=C/C(=O)NS(=O)(=O)c4cc(F)cc(F)c4)=C23)c1 (stereo not drawn) | –
4.3 nM | 50% | 5.8 | 49% | CC12CCCC(/C=C/C(=O)NS(=O)(=O)c3cc(F)c(F)cc3F)=C1N(Cc1cccc(Cl)c1Cl)C(=O)C2 (stereo not drawn) | Activity [6]: inactive; Activity [7]: inactive; Selectivity ratio (Homo sapiens [8]): > 1000; IC50 [9]: 7400 nM; IC50 [5]: 4.5 nM; Selectivity ratio (Homo sapiens [10]): > 1000; Activity [11]: inactive; Selectivity ratio (Homo sapiens [12]): > 1000; Selectivity ratio (Homo sapiens [13]): > 1000
9.2 nM | – | 217 | – | CC12CCCC(/C=C/C(=O)NS(=O)(=O)c3cc(F)cc(F)c3)=C1N(Cc1ccc(F)c(F)c1)C(=O)C2 (stereo not drawn) | –
3.8 nM | – | 33.7 | – | CC12CCCC(/C=C/C(=O)NS(=O)(=O)c3cc(F)cc(F)c3)=C1N(Cc1cccc(Cl)c1Cl)C(=O)C2 (stereo not drawn) | –
5.6 nM | 45% | 26.8 | 68% | CC12CCCC(/C=C/C(=O)NS(=O)(=O)c3cc(Cl)cc(Cl)c3)=C1N(Cc1ccc(F)c(F)c1)C(=O)C2 (stereo not drawn) | IC50 [5]: 3.2 nM
3.4 nM | – | 7.8 | – | CC12CCCC(/C=C/C(=O)NS(=O)(=O)c3ccc(F)c(F)c3)=C1N(Cc1cccc(Cl)c1Cl)C(=O)C2 (stereo not drawn) | IC50 [5]: 3.5 nM
